This note sets out measurements from ChEMBL document CHEMBL1124901 (J Med Chem, 1990).

Each structure is given as a SMILES string.

Series [1] is described as follows: Partition coefficient (logP). Conditions: octanol/water. The format is physicochemical.
For series [2], the target named is Dopamine receptor. As to the kind of experiment: In vitro inhibition of [3H]spiperone binding to Dopamine receptor D2 in Macaca nemestrina striatal membranes. Also on record: species or system Striatum, Membrane. The method, boiled down: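 Caudate tissue from adult Macaca nemestrina brains, homogenized in ice-cold 50 mM potassium phosphate pH 7.4, washed twice by centrifugation at 30000g and stored at -70 °C. Assay used 25-50 µg protein in 50 mM Tris-HCl, 120 mM NaCl, 5 mM CaCl2, 1 mM MgCl2, pH 7.4, with 0.2 nM [3H]spiperone for 30 min at 37 °C. Bound ligand was collected by filtration and counted by scintillation. Nonspecific binding was defined with 1 µM cis-flupenthixol. Ki was taken from competitive displacement.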

The test system of series [3] is Rattus norvegicus. As to the kind of experiment: In vivo tissue biodistribution behavior of high specific activity was determined in rat whole brain at 5 min postinjection of radiolabeled compound. The format is ADME, organism-based. Summed up: (§1)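 Female Sprague-Dawley rats (200-250 g) under light ether anesthesia received 50-100 µCi of the 18F-labelled ligand (>1000 Ci/mmol) in 0.2 mL buffered saline into the femoral vein. Food and water were free until decapitation. Blood was drawn by cardiac puncture and the femur and brain regions were taken. Tissues were weighed and gamma counted. Values are %ID/g, mean ± SD of 4-5 rats.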

For series [4], the system named is Rattus norvegicus. Nature of the series: In vivo tissue biodistribution behavior of high specific activity was determined in rat blood at 30 min postinjection of radiolabeled compound. Type of series: ADME, organism-based. The note with it: 0.5 h. Summed up: as §1
The test system of series [5] is Rattus norvegicus. As to the kind of experiment: In vivo tissue biodistribution behavior of high specific activity was determined in rat blood at 5 min postinjection of radiolabeled compound. Type of series: ADME, organism-based. Summed up:
as §1

For series [6], the system named is Rattus norvegicus. As to the kind of experiment: In vivo tissue biodistribution behavior of high specific activity was determined in rat bone at 30 min postinjection of radiolabeled compound. Type of series: ADME, organism-based, Bone element. The note with it: 0.5 h. The method, boiled down: as §1
Series [7] concerns Rattus norvegicus. As to the kind of experiment: In vivo tissue biodistribution behavior of high specific activity was determined in rat bone at 5 min postinjection of radiolabeled compound. The format is ADME, organism-based, Bone element. Summed up:
as §1

In series [8] the test system is Rattus norvegicus. As to the kind of experiment: In vivo tissue biodistribution behavior of high specific activity was determined in rat cerebellum at 30 min postinjection of radiolabeled compound. Conditions: 0.5 h. Type of series: ADME, organism-based. The method, boiled down:
as §1

For series [9], the system named is Rattus norvegicus. As to the kind of experiment: In vivo tissue biodistribution behavior of high specific activity was determined in rat cerebellum at 5 min postinjection of radiolabeled compound. Type of series: ADME, organism-based. The method, boiled down:
as §1

Series [10] deals with Rattus norvegicus. As to the kind of experiment: In vivo tissue biodistribution behavior of high specific activity was determined in rat striatum at 30 min postinjection of radiolabeled compound. The format is ADME, organism-based. The note with it: 0.5 h. The method, boiled down:
as §1

For series [11], the system named is Rattus norvegicus. Nature of the series: In vivo tissue biodistribution behavior of high specific activity was determined in rat striatum at 5 min postinjection of radiolabeled compound. The format is ADME, organism-based. Summed up:
as §1

For series [12], the system named is Rattus norvegicus. Nature of the series: In vivo tissue biodistribution behavior of high specific activity was determined in rat whole brain at 30 min postinjection of radiolabeled compound. Type of series: ADME, organism-based. Conditions: 0.5 h. Summed up: as §1
Series [13] concerns Rattus norvegicus. Nature of the series: In vivo tissue biodistribution behavior of high specific activity was determined in rat whole brain at 60 min postinjection of radiolabeled compound. The format is ADME, organism-based. Conditions: 1 h. Summed up:
as §1

The subject of series [14] is Rattus norvegicus. Nature of the series: In vivo tissue biodistribution behavior of high specific activity was determined in rat blood at 60 min postinjection of radiolabeled compound. The note with it: 1 h. The format is ADME, organism-based. The method, boiled down: as §1
Series [15] deals with Rattus norvegicus. Nature of the series: In vivo tissue biodistribution behavior of high specific activity was determined in rat bone at 60 min postinjection of radiolabeled compound. Type of series: ADME, organism-based, Bone element. Conditions: 1 h. Summed up: as §1
The test system of series [16] is Rattus norvegicus. As to the kind of experiment: In vivo tissue biodistribution behavior of high specific activity was determined in rat cerebellum at 60 min postinjection of radiolabeled compound. Type of series: ADME, organism-based. Conditions: 1 h. The method, boiled down:
as §1

The test system of series [17] is Rattus norvegicus. As to the kind of experiment: In vivo tissue biodistribution behavior of high specific activity was determined in rat striatum at 60 min postinjection of radiolabeled compound. Type of series: ADME, organism-based. Conditions: 1 h. The method, boiled down: as §1
A short description of series [18]: In vivo tissue biodistribution behavior of high specific activity was determined in whole brain at 60 min postinjection of radiolabeled compound. Type of series: ADME, organism-based. The note with it: 1 h. Summed up:
as §1

The nature of series [19]: Dissociation constant of the compound; value ranges from 0.81-1.2 nM. The format is physicochemical.

`COc1c(Cl)cc(Cl)c(O)c1C(=O)NC[C@H]1CCCN1CCC(C)F` (stereo not given in full): the logP in series [1] came to 1.5. This compound registered a Ki in series [2] of 2620 nM.
With `COc1c(Cl)cc(Cl)c(O)c1C(=O)NC[C@@H]1CCCN1CC[18F]`, the Tissue concentration in series [3] came out at 0.52 % injected dose g-1; in [4] it was 0.07 % injected dose g-1; in series [5], 0.16 % injected dose g-1; in series [6], 0.23 % injected dose g-1; in [7] it was 0.2 % injected dose g-1; in series [8], 0.05 % injected dose g-1. Moreover, the Tissue concentration came to 0.42 % injected dose g-1 in [9], 0.09 % injected dose g-1 in series [10], 0.62 % injected dose g-1 in series [11] and 0.06 % injected dose g-1 in series [12].
Consider `COc1c(Cl)cc(Cl)c(O)c1C(=O)NC[C@@H]1CCCN1CCCC[18F]`, for which the Tissue concentration in [3] is reported as 0.71 % injected dose g-1; in series [13], 0.06 % injected dose g-1; in series [4], 0.09 % injected dose g-1; in series [5] it was 0.21 % injected dose g-1; in [14], 0.06 % injected dose g-1; in series [6], 0.24 % injected dose g-1. Moreover, the Tissue concentration stood at 0.22 % injected dose g-1 in [7]; 0.39 % injected dose g-1 in series [15]; 0.08 % injected dose g-1 in series [8]; 0.58 % injected dose g-1 in series [9]; 0.05 % injected dose g-1 in series [16]; 0.12 % injected dose g-1 in series [10]. Besides, the Tissue concentration was 0.87 % injected dose g-1 in series [11], 0.09 % injected dose g-1 in series [17] and 0.1 % injected dose g-1 in series [12].
Consider `COc1c(Cl)cc(Cl)c(O)c1C(=O)NC[C@@H]1CCCN1CCC[18F]`, for which the Tissue concentration in [3] stood at 1.16 % injected dose g-1; in series [18] it was 0.04 % injected dose g-1; in series [4], 0.1 % injected dose g-1; in series [5] it was 0.26 % injected dose g-1; in series [14], 0.05 % injected dose g-1; in [6] it was 0.34 % injected dose g-1. Moreover, the Tissue concentration in series [7] worked out at 0.28 % injected dose g-1; in series [15] it was 0.54 % injected dose g-1; in series [8], 0.09 % injected dose g-1; in series [9], 0.98 % injected dose g-1; in series [16], 0.03 % injected dose g-1; in series [10], 0.13 % injected dose g-1. The Tissue concentration in [11] worked out at 1.5 % injected dose g-1; in series [17], 0.07 % injected dose g-1; in series [12], 0.11 % injected dose g-1.
In series [1], `COc1c(Cl)cc(Cl)c(O)c1C(=O)NC[C@@H]1CCCN1CCF` displayed a lipophilicity (logP) of 0.55. This compound also came in with an inhibition constant Ki in series [2] of 159 nM.
For `CCCCN1CCC[C@H]1CNC(=O)c1c(O)c(Cl)cc(Cl)c1OC`, in that order: 2.28 and 41.1 nM.
For the compound `COc1c(Cl)cc(Cl)c(O)c1C(=O)NC[C@@H]1CCCN1CCC(C)F` (stereo not given in full), the logP in [1] worked out at 1.5. The compound further registered a Ki in series [2] of 2610 nM.
`COc1c(Cl)cc(Cl)c(O)c1C(=O)NC[C@@H]1CCCN1CCCCF` displayed a logP in series [1] of 1.6. Also, the Ki in series [2] is reported as 88.5 nM.
For the compound `CCCN1CCC[C@H]1CNC(=O)c1c(O)c(Cl)cc(Cl)c1OC`, the logP in series [1] is 1.75. In series [2], the inhibitory constant (Ki) was 17.3 nM.
Compound `COc1c(Cl)cc(Cl)c(O)c1C(=O)NC[C@@H]1CCCN1CCCF` returned a logP in series [1] of 1.07. In [2], this compound gave an inhibition constant (Ki) of 130 nM.
`CCN1CCC[C@H]1CNC(=O)c1c(O)c(Cl)cc(Cl)c1OC` [RACLOPRIDE]: the dissociation constant Kd in series [19] was found to be 0.81 nM.

For orientation: logP means the decadic logarithm of the partition coefficient of the neutral form, usually between octanol and water. Low readings indicate lower lipophilicity, high ones higher lipophilicity. Broadly, the Ki is the equilibrium dissociation constant of an inhibitor or competing ligand from its target. Higher therefore signals lower affinity. By Kd is commonly meant the free concentration of one partner at which half of the binding sites on the other are occupied at equilibrium, for simple one-to-one binding. Low values mean higher affinity, high ones lower affinity.
